According to ChEMBL document CHEMBL1121603, “Structure-activity relationships of antibacterial 6,7- and 7,8-disubstituted 1-alkyl-1,4-dihydro-4-oxoquinoline-3-carboxylic acids” (1980):
≈ marks a conversion by molar mass, not a printed value.

Tests used:
Type in all cases: functional
Pseudomonas aeruginosa = experiment: In vitro antibacterial activity against Gram-negative Pseudomonas aeruginosa V-1.
Outline: (§1)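 MIC in µg/mL, determined by a standard twofold serial dilution method on agar media.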

Escherichia coli = experiment: In vitro for antibacterial activity against Gram-negative Escherichia coli […] JC-2.; outline: as §1
Staphylococcus aureus = experiment: In vitro antibacterial activity against Gram-positive, Staphylococcus aureus 209 P; outline: as §1

Row | SMILES | MIC (Pseudomonas aeruginosa) [µg/mL] | MIC (Escherichia coli) [µg/mL] | MIC (Staphylococcus aureus) [µg/mL]
1 | CCn1cc(C(=O)OC)c(=O)c2cc(F)c(N3CCNCC3)cc21 | 50 (≈ 150 µM) | 12.5 (≈ 37.5 µM) | 100 (≈ 300 µM)
2 | CCn1cc(C(=O)O)c(=O)c2ccc(N3CCNCC3)cc21 | 3.13 (≈ 10.4 µM) | 0.78 (≈ 2.59 µM) | 12.5 (≈ 41.5 µM)
3 | O=C(O)c1cn(Cc2ccccc2)c2cc(N3CCNCC3)c(F)cc2c1=O | 1.56 (≈ 4.09 µM) | 0.78 (≈ 2.05 µM) | 1.56 (≈ 4.09 µM)
4 | CCn1cc(C(=O)O)c(=O)c2cc(C(C)=O)c(N3CCNCC3)cc21 | > 100 | 100 (≈ 291 µM) | 100 (≈ 291 µM)
5 | CCn1cc(C(=O)O)c(=O)c2cc(F)c(N(C)C)cc21 | 50 (≈ 180 µM) | 0.39 (≈ 1.4 µM) | 0.78 (≈ 2.8 µM)
6 | C=Cn1cc(C(=O)O)c(=O)c2cc(F)c(N3CCNCC3)cc21 | 0.39 (≈ 1.23 µM) | 0.1 (≈ 0.315 µM) | 3.13 (≈ 9.86 µM)
7 | CCn1cc(C(=O)O)c(=O)c2cc(F)c(Cl)cc21 | 100 (≈ 371 µM) | 1.56 (≈ 5.79 µM) | 12.5 (≈ 46.4 µM)
8 | CCOC(=O)c1cn(CC)c2cc(N3CCNCC3)c(F)cc2c1=O | 50 (≈ 144 µM) | 12.5 (≈ 36 µM) | 50 (≈ 144 µM)
9 | CCn1ccc(=O)c2cc(F)c(N3CCNCC3)cc21 | > 100 | > 100 | > 100
10 | CCn1cc(C(=O)O)c(=O)c2cc(C#N)c(N3CCNCC3)cc21 | 6.25 (≈ 19.2 µM) | 0.39 (≈ 1.2 µM) | 12.5 (≈ 38.3 µM)
11 | Cl.O=C(O)c1cn(CCO)c2cc(N3CCNCC3)c(F)cc2c1=O | 3.13 | 0.39 | 1.56
12 | CCn1cc(C(=O)O)c(=O)c2ccc(N3CCNCC3)c(Cl)c21.Cl | 6.25 | 0.39 | 3.13
13 | Cl.O=C(O)c1cn(CCF)c2cc(N3CCNCC3)c(F)cc2c1=O | 0.78 | 0.1 | 1.56
14 | C=CCn1cc(C(=O)O)c(=O)c2cc(F)c(N3CCNCC3)cc21.Cl | 1.56 | 0.2 | 3.13
15 | CCn1cc(C(=O)O)c(=O)c2ccc(N3CCNCC3)c(F)c21.Cl | 1.56 | 0.78 | 12.5
16 | Cl.Cn1cc(C(=O)O)c(=O)c2cc(F)c(N3CCNCC3)cc21 | 1.56 | 0.39 | 6.25
17 | CCn1cc(C(=O)O)c(=O)c2cc(Cl)c(N3CCNCC3)cc21.Cl | 3.13 | 0.2 | 1.56
18 | CCCn1cc(C(=O)O)c(=O)c2cc(F)c(N3CCNCC3)cc21.Cl | 3.13 | 0.2 | 1.56
19 | CCn1cc(C(=O)O)c(=O)c2cc(Br)c(N3CCNCC3)cc21.Cl | 12.5 | 0.39 | 3.13
20 | CCn1cc(C(=O)O)c(=O)c2cc(C)c(N3CCNCC3)cc21.Cl | 6.25 | 0.39 | 3.13
21 | CCn1cc(C(=O)O)c(=O)c2cc(F)c(NCCN)cc21 | 50 (≈ 170 µM) | 6.25 (≈ 21.3 µM) | > 100
22 | CCn1cc(C(=O)O)c(=O)c2cc(F)c(NCCNC(C)=O)cc21 [7-ACETYLAMINOETHYL-AMINO-FLUOROQUINONE] | > 100 | 25 (≈ 74.6 µM) | > 100
23 | CCn1cc(C(=O)O)c(=O)c2cc(F)c(N)cc21 [7-AMINO-FLUOROQUINONE] | > 100 | 3.13 (≈ 12.5 µM) | > 100
24 | CCn1cc(C(=O)O)c(=O)c2cc(F)c(C)cc21 [NALDIXIC ACID] | 50 (≈ 201 µM) | 0.39 (≈ 1.56 µM) | 6.25 (≈ 25.1 µM)
25 | CCn1cc(C(=O)O)c(=O)c2ccc(C)nc21 [NALIDIXIC ACID] | 100 (≈ 431 µM) | 3.13 (≈ 13.5 µM) | > 100
26 | CCn1cc(C(=O)O)c(=O)c2cc(F)c(N3CCNCC3)cc21 [NORFLOXACIN] | 0.39 (≈ 1.22 µM) | 0.05 (≈ 0.157 µM) | 0.39 (≈ 1.22 µM)
27 | CCn1cc(C(=O)O)c(=O)c2cc3c(cc21)OCO3 [OXOLINIC ACID] | 25 (≈ 95.7 µM) | 0.1 (≈ 0.383 µM) | 3.13 (≈ 12 µM)
28 | CCn1cc(C(=O)O)c(=O)c2cnc(N3CCNCC3)nc21 [PIPEMIDIC ACID] | 12.5 (≈ 41.2 µM) | 1.56 (≈ 5.14 µM) | 25 (≈ 82.4 µM)

Now from value to molecule:

Row | MIC (Pseudomonas aeruginosa) [µg/mL] | MIC (Escherichia coli) [µg/mL] | MIC (Staphylococcus aureus) [µg/mL] | SMILES
29 | 3.13 (≈ 9.01 µM) | 0.1 (≈ 0.288 µM) |  | CCN1CCN(c2cc3c(cc2F)c(=O)c(C(=O)O)cn3CC)CC1
30 | 12.5 (≈ 37.4 µM) | 0.2 (≈ 0.598 µM) | 0.39 (≈ 1.17 µM) | CCn1cc(C(=O)O)c(=O)c2cc(F)c(N3CCC(O)CC3)cc21
31 | 12.5 (≈ 39 µM) | 0.2 (≈ 0.624 µM) | 0.78 (≈ 2.44 µM) | CCn1cc(C(=O)O)c(=O)c2cc(F)c(N3CCOCC3)cc21
32 | 12.5 (≈ 36 µM) | 0.78 (≈ 2.24 µM) | 25 (≈ 72 µM) | CCn1cc(C(=O)O)c(=O)c2cc(SC)c(N3CCNCC3)cc21
33 | 12.5 (≈ 29.4 µM) |  |  | CCn1cc(C(=O)O)c(=O)c2cc(F)c(N3CCN(Cc4ccc(N)cc4)CC3)cc21
34 | 25 (≈ 71.5 µM) | 0.78 (≈ 2.23 µM) | 1.56 (≈ 4.46 µM) | CCn1cc(C(=O)O)c(=O)c2cc(Cl)c(N3CCN(C)CC3)cc21
35 | 25 (≈ 59 µM) | 3.13 (≈ 7.39 µM) | 1.56 (≈ 3.68 µM) | CCn1cc(C(=O)O)c(=O)c2cc(F)c(N3CCN(C(=O)c4ccccc4)CC3)cc21
36 | 100 (≈ 254 µM) | 0.39 (≈ 0.989 µM) | 1.56 (≈ 3.96 µM) | CCn1cc(C(=O)O)c(=O)c2cc(Br)c(N3CCN(C)CC3)cc21
37 | 12.5 (≈ 41.1 µM) | 0.39 (≈ 1.28 µM) | 0.2 (≈ 0.657 µM) | CCn1cc(C(=O)O)c(=O)c2cc(F)c(N3CCCC3)cc21
38 | 100 (≈ 277 µM) | 1.56 (≈ 4.32 µM) | 1.56 (≈ 4.32 µM) | CCn1cc(C(=O)O)c(=O)c2cc(F)c(N3CCC(C(N)=O)CC3)cc21
39 | 3.13 (≈ 8.91 µM) | 0.1 (≈ 0.285 µM) | 0.39 (≈ 1.11 µM) | CN1CCN(c2cc3c(cc2F)c(=O)c(C(=O)O)cn3CCF)CC1
40 | 3.13 (≈ 9.45 µM) | 0.1 (≈ 0.302 µM) | 1.56 (≈ 4.71 µM) | C=Cn1cc(C(=O)O)c(=O)c2cc(F)c(N3CCN(C)CC3)cc21
41 | 3.13 (≈ 8.66 µM) | 0.1 (≈ 0.277 µM) | 0.39 (≈ 1.08 µM) | CCn1cc(C(=O)O)c(=O)c2cc(F)c(N3CCC(N(C)C)CC3)cc21
42 | 6.25 (≈ 17.4 µM) | 0.39 (≈ 1.09 µM) | 0.39 (≈ 1.09 µM) | C=CCN1CCN(c2cc3c(cc2F)c(=O)c(C(=O)O)cn3CC)CC1
43 | > 100 | 6.25 (≈ 13.8 µM) | 1.56 (≈ 3.43 µM) | CCn1cc(C(=O)O)c(=O)c2cc(F)c(N3CCN(Cc4ccc([N+](=O)[O-])cc4)CC3)cc21
44 | 50 (≈ 122 µM) | 0.78 (≈ 1.9 µM) | 0.39 (≈ 0.952 µM) | CCn1cc(C(=O)O)c(=O)c2cc(F)c(N3CCN(Cc4ccccc4)CC3)cc21
45 | 6.25 (≈ 17.2 µM) | 0.1 (≈ 0.275 µM) | 0.78 (≈ 2.15 µM) | CCn1cc(C(=O)O)c(=O)c2cc(F)c(N3CCN(CCO)CC3)cc21
46 | 12.5 (≈ 36.1 µM) | 0.78 (≈ 2.25 µM) | 25 (≈ 72.2 µM) | CCn1cc(C(=O)O)c(=O)c2cc([N+](=O)[O-])c(N3CCNCC3)cc21
47 | 50 (≈ 157 µM) | 1.56 (≈ 4.9 µM) | 0.78 (≈ 2.45 µM) | CCn1cc(C(=O)O)c(=O)c2cc(F)c(N3CCCCC3)cc21
48 | 12.5 (≈ 37.5 µM) | 0.39 (≈ 1.17 µM) | 3.13 (≈ 9.39 µM) | CCn1cc(C(=O)O)c(=O)c2cc(F)c(N3CCNC(=O)C3)cc21 [3-OXO-1-PIPERAZINYL-NORFLOXACIN]
49 | 25 (≈ 69.2 µM) | 1.56 (≈ 4.32 µM) | 0.78 (≈ 2.16 µM) | CCn1cc(C(=O)O)c(=O)c2cc(F)c(N3CCN(C(C)=O)CC3)cc21 [4-N-ACETYL-1-PIPERAZINYL-NORFLOXACIN]
50 | 6.25 (≈ 18 µM) | 0.39 (≈ 1.12 µM) | 1.56 (≈ 4.49 µM) | CCn1cc(C(=O)O)c(=O)c2cc(F)c(N3CCN(C=O)CC3)cc21 [4-N-FORMYL-1-PIPERAZINYL-NORFLOXACIN]
51 |  | 0.1 (≈ 0.3 µM) | 0.39 (≈ 1.17 µM) | CCn1cc(C(=O)O)c(=O)c2cc(F)c(N3CCN(C)CC3)cc21 [PEFLOXACIN]
